According to ChEMBL document CHEMBL3407457, “Microwave-assisted synthesis of certain pyrrolylpyridines, some derived ring systems and their evaluation as anticancer and antioxidant agents” (Eur J Med Chem, 2015):
Calls of active or inactive are those of the source. No cut-off for these calls is given here.

Legend:
U-251 = assay: Growth inhibition of human U251 cells at 10 uM after 48 hrs by sulforhodamine B assay; assay type: functional; conditions: for inhibition of growth at 10 µM: U-251, 48 h, read-out: GI
How it was run: (§1)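 NCI-60 primary screen: cells given a single 10 µM dose under 48 h continuous exposure. Growth/viability estimated by sulforhodamine B protein assay. Reported as percent growth of treated cells (mean graph), expressed as percent growth inhibition.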

MDA-MB-468 = assay: Growth inhibition of human MDA-MB-468 cells at 10 uM after 48 hrs by sulforhodamine B assay; assay type: functional; conditions: for inhibition of growth at 10 µM: MDA-MB-468, 48 h, read-out: GI; how it was run: as §1
[1] = Growth inhibition of human HCT15 cells at 10 uM after 48 hrs by sulforhodamine B assay; assay type: functional; conditions: HCT-15, 48 h, read-out: GI; how it was run: as §1
SNB-75 = assay: Growth inhibition of human SNB75 cells at 10 uM after 48 hrs by sulforhodamine B assay; assay type: functional; conditions: for inhibition of growth at 10 µM: SNB-75, 48 h, read-out: GI; how it was run: as §1
K562 = assay: Growth inhibition of human K562 cells at 10 uM after 48 hrs by sulforhodamine B assay; assay type: functional; conditions: K562, 48 h, read-out: GI; how it was run: as §1
ACHN = assay: Growth inhibition of human ACHN cells at 10 uM after 48 hrs by sulforhodamine B assay; assay type: functional; conditions: read-out: GI; how it was run: as §1
T47D = assay: Growth inhibition of human T47D cells at 10 uM after 48 hrs by sulforhodamine B assay; assay type: functional; conditions: read-out: GI; how it was run: as §1
CCRF-CEM = assay: Growth inhibition of human CCRF-CEM cells at 10 uM after 48 hrs by sulforhodamine B assay; assay type: functional; conditions: read-out: GI; how it was run: as §1
[2] = Growth inhibition of human RPMI8226 cells at 10 uM after 48 hrs by sulforhodamine B assay; assay type: functional; conditions: RPMI-8226, 48 h, read-out: GI; how it was run: as §1
SK-MEL-5 = assay: Growth inhibition of human SK-MEL-5 cells at 10 uM after 48 hrs by sulforhodamine B assay; assay type: functional; conditions: SK-MEL-5, 48 h, read-out: GI; how it was run: as §1
UO-31 = assay: (§2) Growth inhibition of human UO31 cells at 10 uM after 48 hrs by sulforhodamine B assay; assay type: functional; how it was run: as §1
OVCAR-4 = assay: (§3) Growth inhibition of human OVCAR4 cells at 10 uM after 48 hrs by sulforhodamine B assay; assay type: functional; how it was run: as §1
LOX IMVI = assay: (§4) Growth inhibition of human LOXIMVI cells at 10 uM after 48 hrs by sulforhodamine B assay; assay type: functional; how it was run: as §1
[3] = Growth inhibition of human MOLT4 cells at 10 uM after 48 hrs by sulforhodamine B assay; assay type: functional; conditions: MOLT-4, 48 h, read-out: GI; how it was run: as §1
HCT-116 = assay: (§5) Growth inhibition of human HCT116 cells at 10 uM after 48 hrs by sulforhodamine B assay; assay type: functional; how it was run: as §1
NCI-H522 = assay: Growth inhibition of human NCI-H522 cells at 10 uM after 48 hrs by sulforhodamine B assay; assay type: functional; conditions: NCI-H522, 48 h, read-out: GI; how it was run: as §1
[4] = Growth inhibition of human UACC62 cells at 10 uM after 48 hrs by sulforhodamine B assay; assay type: functional; conditions: UACC-62, 48 h, read-out: GI; how it was run: as §1
A498 = assay: Growth inhibition of human A498 cells at 10 uM after 48 hrs by sulforhodamine B assay; assay type: functional; conditions: A498, 48 h, read-out: GI; how it was run: as §1
CAKI-1 = assay: Growth inhibition of human CAKI-1 cells at 10 uM after 48 hrs by sulforhodamine B assay; assay type: functional; conditions: for inhibition of growth at 10 µM: CAKI-1, 48 h, read-out: GI; how it was run: as §1
Hs-578T = assay: (§6) Growth inhibition of human Hs 578T cells at 10 uM after 48 hrs by sulforhodamine B assay; assay type: functional; how it was run: as §1
[5] = Growth inhibition of human HOP92 cells at 10 uM after 48 hrs by sulforhodamine B assay; assay type: functional; conditions: HOP-92, 48 h, read-out: GI; how it was run: as §1
HL-60(TB) = assay: Growth inhibition of human HL-60(TB) cells at 10 uM after 48 hrs by sulforhodamine B assay; assay type: functional; conditions: for inhibition of growth at 10 µM: HL-60, 48 h, read-out: GI
How it was run: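 NCI-60 one-dose primary screen, HL-60(TB) within the leukemia subpanel. Single 10 µM concentration, 48 h continuous exposure. Growth estimated by sulforhodamine B protein assay. Percent growth of treated cells expressed as percentage growth inhibition (GI%).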

EKVX = assay: (§7) Growth inhibition of human EKVX cells at 10 uM after 48 hrs by sulforhodamine B assay; assay type: functional; how it was run: as §1
IGROV-1 = assay: Growth inhibition of human IGROV1 cells at 10 uM after 48 hrs by sulforhodamine B assay; assay type: functional; conditions: IGROV-1, 48 h, read-out: GI; how it was run: as §1
[6] = Growth inhibition of human PC3 cells at 10 uM after 48 hrs by sulforhodamine B assay; assay type: functional; conditions: PC-3, 48 h, read-out: GI; how it was run: as §1
[7] = Antioxidant activity assessed as DPPH radical scavenging activity at 10^-3 M incubated for 30 mins by spectrophotometry; assay type: physicochemical; conditions: 0.5 h, 1000 µM
How it was run: (§8)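 Compound at 10^-3 or 10^-4 M mixed with methanolic DPPH (0.1 mL of 1 mM stock; 3 mL total volume), shaken, kept in the dark 30 min at room temperature. Absorbance read at 517 nm. Scavenging (%) = (A_control − A_sample)/A_control × 100, where the control is DPPH in methanol alone. BHT served as reference antioxidant. Triplicate, mean ± SD of three independent experiments.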

[8] = as §2; assay type: functional; conditions: UO-31, 48 h, read-out: GI; how it was run: as §1
[9] = as §3; assay type: functional; conditions: OVCAR-4, 48 h, read-out: GI; how it was run: as §1
[10] = as §4; assay type: functional; conditions: LOX IMVI, read-out: GI; how it was run: as §1
[11] = as §5; assay type: functional; conditions: HCT-116, 48 h, read-out: GI; how it was run: as §1
[12] = Antioxidant activity assessed as DPPH radical scavenging activity at 10^-4 M incubated for 30 mins by spectrophotometry; assay type: physicochemical; conditions: 0.5 h, 100 µM; how it was run: as §8
[13] = as §6; assay type: functional; conditions: read-out: GI; how it was run: as §1
[14] = as §7; assay type: functional; conditions: read-out: GI; how it was run: as §1

SMILES	inhibition of growth at 10 µM (MDA-MB-468) [%]	inhibition of growth at 10 µM [1] [%]	inhibition of growth at 10 µM (K562) [%]	inhibition of growth at 10 µM (ACHN) [%]	inhibition of growth at 10 µM (T47D) [%]	inhibition of growth at 10 µM (CCRF-CEM) [%]	inhibition of growth at 10 µM [2] [%]	inhibition of growth at 10 µM (SK-MEL-5) [%]	inhibition of growth at 10 µM [3] [%]	inhibition of growth at 10 µM (NCI-H522) [%]	inhibition of growth at 10 µM [4] [%]	inhibition of growth at 10 µM (A498) [%]	inhibition of growth at 10 µM (CAKI-1) [%]	growth inhibition (GI) (Hs-578T)	inhibition of growth at 10 µM [5] [%]	inhibition of growth at 10 µM (IGROV-1) [%]	inhibition of growth at 10 µM [6] [%]	inhibition of growth at 10 µM (U-251) [%]	inhibition of growth at 10 µM (SNB-75) [%]	inhibition (INH) [7] [%]	other results
CC1CCCc2c1nc1[nH]c(=S)n(-c3ccccc3)c(=N)c1c2-c1cccn1C (centres undefined)	11.4	14.1	12.1	12.3	19.3	15.6	47.6	16.3	23.8	21.5	18.4	8.6	13.8	inactive	23.6	10.6	12.5				growth inhibition (GI) (U-251): inactive; growth inhibition (GI) (SNB-75): inactive; growth inhibition (GI) (UO-31): inactive; growth inhibition (GI) (OVCAR-4): inactive; growth inhibition (GI) (LOX IMVI): inactive; growth inhibition (GI) (HCT-116): inactive; growth inhibition (GI) (HL-60(TB)): inactive; growth inhibition (GI) (EKVX): inactive
CC1CCCc2c1nc(NC(=S)NC(=O)c1ccccc1)c(C#N)c2-c1cccn1C (centres undefined)	32.7	20.1	33.5	31.4	40.6	27.5	36.7	12.8	31.4	22.4	24.7	22.6	31.9		32	38.8	28.4	15.8	31.9	23	inhibition of growth at 10 µM [8]: 51.4%; inhibition of growth at 10 µM [9]: 27.6%; inhibition of growth at 10 µM [10]: 29.6%; inhibition of growth at 10 µM [11]: 19.5%; inhibition (INH) [12]: 11%; inhibition of growth at 10 µM [13]: 38.1%; inhibition of growth at 10 µM (HL-60(TB)): 35.9%; inhibition of growth at 10 µM [14]: 14.2%
CC1CCCc2c1nc1[nH]c(=S)nc(N)c1c2-c1cccn1C (centres undefined)		13.4	29.6	15.2	40.1	26.7	51.9	18.4	32.6	29.7	23.5	41.3		inactive	36.4	34.4	19.8	21.4	17.5	26	growth inhibition (GI) (MDA-MB-468): inactive; inhibition of growth at 10 µM [8]: 34.7%; inhibition of growth at 10 µM [9]: 13.8%; inhibition of growth at 10 µM [10]: 10.7%; inhibition of growth at 10 µM [11]: 22.6%; inhibition (INH) [12]: 14%; growth inhibition (GI) (CAKI-1): inactive; inhibition of growth at 10 µM (HL-60(TB)): 33.2%; inhibition of growth at 10 µM [14]: 18.9%
